Reference: PMC6704442 (ACS Omega, 2019)
Values joined by “and” are separate entries in the source; they are usually repeats but may differ in a detail not shown here. Identical values can stand only once.

Assays:
[1] = 40 mg kg^–1; cited from earlier work
[2] = molecular target: human serum albumin (HSA) (Homo sapiens, UniProt P02768); assay: HSA binding by steady-state fluorescence quenching; details: 300 K, ±2σ
How it was run: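 Human serum albumin (5 μM, 3 mL, freshly prepared in buffer) was titrated with successive additions of test compound stock at 300 K. Excitation was 283 nm and emission was read at 372 nm, with slits of 1 and 5 nm. Fluorescence was inner-filter corrected. KSV came from the Stern–Volmer equation; Ka and n came from log[(F0−F)/F] versus log[Q]. Performed in triplicate.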

[3] = tested on: H1 histone; assay: H1 histone binding by steady-state fluorescence quenching; details: 300 K, ±2σ
[4] = literature value for comparison; cited from earlier work

human serum albumin (HSA), sequence (P02768 25-609): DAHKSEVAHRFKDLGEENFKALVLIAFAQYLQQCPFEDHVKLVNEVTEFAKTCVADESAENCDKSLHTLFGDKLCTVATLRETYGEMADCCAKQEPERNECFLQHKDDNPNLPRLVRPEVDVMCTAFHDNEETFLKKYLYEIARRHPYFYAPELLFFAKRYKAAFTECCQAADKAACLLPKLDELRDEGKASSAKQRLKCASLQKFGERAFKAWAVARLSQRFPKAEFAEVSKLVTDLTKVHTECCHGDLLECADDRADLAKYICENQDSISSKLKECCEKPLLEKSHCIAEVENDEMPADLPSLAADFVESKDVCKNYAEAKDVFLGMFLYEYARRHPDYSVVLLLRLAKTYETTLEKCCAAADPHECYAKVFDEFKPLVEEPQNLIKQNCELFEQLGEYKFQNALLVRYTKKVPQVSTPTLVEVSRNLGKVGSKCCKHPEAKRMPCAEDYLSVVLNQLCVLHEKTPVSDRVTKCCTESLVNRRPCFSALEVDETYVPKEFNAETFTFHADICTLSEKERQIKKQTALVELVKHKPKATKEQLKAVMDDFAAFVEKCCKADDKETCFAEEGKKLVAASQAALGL

Row | Compound | tmax [1] [h] | KSV × 10^–3 (Stern-Volmer constant), HSA [2] | n (number of binding sites), HSA [2] | KSV × 10^–3 (Stern-Volmer constant), H1 [3] | n (number of binding sites), H1 [3] | AUCtotal [4] [μg h L^–1] | CLapp [4] [L h^–1] | Vd [4] [L] | t1/2e [4] [h]
1 | [Cl][Ru]([Cl])([Cl])[Cl].[Na+].c1ccc2[nH]ncc2c1.c1ccc2[nH]ncc2c1 [KP-1339/IT139, sodium trans-[tetrachloridobis(1H-indazole)ruthenate(III)]] | 2.5 | – | – | – | – | – | – | – | –
2 | Cc1ccc(C(C)C)cc1.[Cl][Ru]([Cl])[PH]12CN3CN(CN(C3)C1)C2 [RAPTA-C] | – | 7.06 ± 1.37 × 10^–3 | 0.87 ± 0.04 | 1.85 ± 0.21 × 10^–3 | 1.06 ± 0.03 | 891 | 0.009 | 0.153 | 11.47
3 | N.N.[Cl][Pt][Cl] [cisplatin] | – | 0.58 ± 0.14 × 10^–3 | 1.18 ± 0.21 | 2.28 ± 0.59 × 10^–3 | 0.48 and 0.48 ± 0.14 | – | – | – | –
